# Measurements published in ChEMBL document CHEMBL1155764, “Cytotoxicity of Rhamnosylanthraquinones and Rhamnosylanthrones from Rhamnus nepalensis” (J Nat Prod, 2001).
# System: Mus musculus
# Assay: Toxicity in mouse P388 cells xenografted CDF1 mouse assessed as survival time at 10 mg/kg, ip
# Type: organism-based
# Set-up: dose 10 mg/kg, route intraperitoneal
# Conditions: in vivo; call rule not given here
# Outline: (§1)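 Two CDF1 mice per dose received P388 leukaemia cells intravenously, then a single intraperitoneal injection of the compound at 10, 5 or 2.5 mg/kg. The read-out was survival time in days after injection, compared with the average survival of the grafted mice.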
row,Structure (SMILES),Survival [days]
1,CC(=O)O[C@@H]1[C@@H](O)[C@H](C)O[C@@H](Oc2cc(O)c3c(c2)Cc2cc(C)cc(O)c2C3=O)[C@@H]1OC(C)=O [PRINOIDIN],2

# System: Mus musculus
# Assay: Toxicity in mouse P388 cells xenografted CDF1 mouse assessed as survival time at 2.5 mg/kg, ip
# Type: organism-based
# Set-up: dose 2.5 mg/kg, route intraperitoneal
# Conditions: in vivo
# Outline: as §1
row,Structure (SMILES),Survival [days]
1,CC(=O)O[C@@H]1[C@@H](O)[C@H](C)O[C@@H](Oc2cc(O)c3c(c2)Cc2cc(C)cc(O)c2C3=O)[C@@H]1OC(C)=O [PRINOIDIN],7

# System: KB
# Assay: Cytotoxicity against human KB cells
# Type: functional, cell-based
# Conditions: Homo sapiens, KB; read-out: IC50
row,Structure (SMILES),IC50 [µM]
1,CC(=O)O[C@@H]1[C@@H](O)[C@H](C)O[C@@H](Oc2cc(O)c3c(c2)[C@H]([C@H]2c4cc(C)cc(O)c4C(=O)c4c(O)cc(O)cc42)c2cc(C)cc(O)c2C3=O)[C@@H]1OC(C)=O,1.3
2,CC(=O)O[C@@H]1[C@@H](O)[C@H](C)O[C@@H](Oc2cc(O)c3c(c2)[C@H]([C@@H]2c4cc(C)cc(O)c4C(=O)c4c(O)cc(O[C@@H]5O[C@@H](C)[C@H](O)[C@@H](OC(C)=O)[C@H]5OC(C)=O)cc42)c2cc(C)cc(O)c2C3=O)[C@@H]1OC(C)=O,2.5
3,CC(=O)O[C@@H]1[C@@H](O)[C@H](C)O[C@@H](Oc2cc(O)c3c(c2)[C@@H]([C@H]2c4cc(C)cc(O)c4C(=O)c4c(O)cc(O)cc42)c2cc(C)cc(O)c2C3=O)[C@@H]1OC(C)=O,0.8
4,CC(=O)O[C@@H]1[C@@H](O)[C@H](C)O[C@@H](Oc2cc(O)c3c(c2)[C@H]([C@H]2c4cc(C)cc(O)c4C(=O)c4c(O)cc(O[C@@H]5O[C@@H](C)[C@H](O)[C@@H](OC(C)=O)[C@H]5OC(C)=O)cc42)c2cc(C)cc(O)c2C3=O)[C@@H]1OC(C)=O,0.9
5,Cc1cc(O)c2c(c1)[C@@H]([C@H]1c3cccc(O)c3C(=O)c3c(O)cc(C)cc31)c1cc(O)cc(O)c1C2=O,1.8
6,Cc1cc(O)c2c(c1)[C@H]([C@@H]1c3cc(C)cc(O)c3C(=O)c3c(O)cc(O)cc31)c1cccc(O)c1C2=O,3.4
7,Cc1cc(O)c2c(c1)[C@H]([C@H]1c3cccc(O)c3C(=O)c3c(O)cc(C)cc31)c1cccc(O)c1C2=O,0.2
8,CC(=O)O[C@@H]1[C@@H](O)[C@H](C)O[C@@H](Oc2cc(O)c3c(c2)C(=O)c2cc(C)cc(O)c2C3=O)[C@@H]1OC(C)=O,1.9
9,Cc1cc(O)c2c(c1)[C@H]([C@H]1c3cc(C)cc(O)c3C(=O)c3c(O)cc(O)cc31)c1cc(O)cc(O)c1C2=O,2.5
10,CC(=O)O[C@@H]1[C@@H](OC(C)=O)[C@H](Oc2cc(O)c3c(c2)C(C(C)=O)c2cc(C)cc(O)c2C3=O)O[C@@H](C)[C@H]1OC(C)=O (some centres not stated),0.07
11,CC(=O)O[C@@H]1[C@@H](O)[C@H](C)O[C@@H](Oc2cc(O)c3c(c2)[C@H]([C@H]2c4cc(C)cc(O)c4C(=O)c4c(O)cc(O[C@@H]5O[C@@H](C)[C@H](OC(C)=O)[C@@H](O)[C@H]5OC(C)=O)cc42)c2cc(C)cc(O)c2C3=O)[C@@H]1OC(C)=O,0.8
12,CC(=O)O[C@@H]1[C@@H](O)[C@H](C)O[C@@H](Oc2cc(O)c3c(c2)[C@H]([C@@H]2c4cc(C)cc(O)c4C(=O)c4c(O)cc(O[C@@H]5O[C@@H](C)[C@H](OC(C)=O)[C@@H](O)[C@H]5OC(C)=O)cc42)c2cc(C)cc(O)c2C3=O)[C@@H]1OC(C)=O,1.2
13,CC(=O)O[C@@H]1[C@@H](O)[C@H](C)O[C@@H](Oc2cc(O)c3c(c2)[C@@H]([C@@H]2c4cc(C)cc(O)c4C(=O)c4c(O)cc(O[C@@H]5O[C@@H](C)[C@H](OC(C)=O)[C@@H](O)[C@H]5OC(C)=O)cc42)c2cc(C)cc(O)c2C3=O)[C@@H]1OC(C)=O,1
14,CC(=O)O[C@@H]1[C@@H](O)[C@H](C)O[C@@H](Oc2cc(O)c3c(c2)[C@@H]([C@@H]2c4cc(C)cc(O)c4C(=O)c4c(O)cc(O)cc42)c2cc(C)cc(O)c2C3=O)[C@@H]1OC(C)=O,3.3
15,CC(=O)O[C@@H]1[C@@H](O)[C@H](C)O[C@@H](Oc2cc(O)c3c(c2)[C@H]([C@@H]2c4cc(C)cc(O)c4C(=O)c4c(O)cc(O)cc42)c2cc(C)cc(O)c2C3=O)[C@@H]1OC(C)=O,4.5
16,Cc1cc(O)c2c(c1)[C@H]([C@@H]1c3cccc(O)c3C(=O)c3c(O)cc(C)cc31)c1cccc(O)c1C2=O,1.2
17,Cc1cc(O)c2c(c1)[C@H]([C@H]1c3cc(C)cc(O)c3C(=O)c3c(O)cc(O)cc31)c1cccc(O)c1C2=O,1.4
18,Cc1cc(O)c2c(c1)[C@@H]([C@H]1c3cc(C)cc(O)c3C(=O)c3c(O)cc(O)cc31)c1cc(O)cc(O)c1C2=O,1.1
19,Cc1cc(O)c2c(c1)[C@@H]([C@H]1c3cc(C)cc(O)c3C(=O)c3c(O)cc(O)cc31)c1cccc(O)c1C2=O,1.2
20,COc1cccc2c1C(=O)c1c(O)c3c(c(O)c1C2=O)C[C@@](O)(C(=O)CO)C[C@@H]3O[C@H]1C[C@H](N)[C@H](O)[C@H](C)O1 [DOXORUBICIN],0.2
21,Cc1cc(O)c2c(c1)Cc1cc(O)cc(O)c1C2=O [EMODIN ANTHRONE],3.9
22,CC(=O)O[C@@H]1[C@@H](O)[C@H](C)O[C@@H](Oc2cc(O)c3c(c2)Cc2cc(C)cc(O)c2C3=O)[C@@H]1OC(C)=O [PRINOIDIN],0.045

# Same assay, conditions: kb
row,Structure (SMILES),IC50
1,CC(=O)O[C@H]1[C@H](Oc2cc(O)c3c(c2)C(=O)c2cc(C)cc(O)c2C3=O)O[C@@H](C)[C@H](O)[C@H]1O,Not Active
2,CC(=O)O[C@@H]1[C@@H](OC(C)=O)[C@H](C)O[C@@H](Oc2cc(O)c3c(c2)C(=O)c2cc(C)cc(O)c2C3=O)[C@@H]1OC(C)=O,Not Active
3,CC(=O)O[C@@H]1[C@@H](O)[C@H](C)O[C@@H](Oc2cc(O)c3c(c2)C(=O)c2cc(C)cc(O)c2C3=O)[C@@H]1O,Not Active
4,Cc1cc(O)c2c(c1)C(=O)c1cccc(O)c1C2=O [CHRYSOPHANOL],Not Active
5,Cc1cc(O)c2c(c1)C(=O)c1cc(O)cc(O)c1C2=O [EMODIN],Not Active
6,CC(=O)Oc1cc(C)cc2c1C(=O)c1c(OC(C)=O)cc(O[C@@H]3O[C@@H](C)[C@H](OC(C)=O)[C@@H](OC(C)=O)[C@H]3OC(C)=O)cc1C2=O [FRANGULIN A PERACETATE],Not Active
7,COc1cc(O)c2c(c1)C(=O)c1cc(C)cc(O)c1C2=O [PHYSCION],Not Active

# System: Mus musculus
# Assay: Toxicity in mouse P388 cells xenografted CDF1 mouse assessed as survival time at 5 mg/kg, ip
# Type: organism-based
# Set-up: dose 5 mg/kg, route intraperitoneal
# Conditions: in vivo
# Outline: as §1
row,Structure (SMILES),Survival [days]
1,CC(=O)O[C@@H]1[C@@H](O)[C@H](C)O[C@@H](Oc2cc(O)c3c(c2)Cc2cc(C)cc(O)c2C3=O)[C@@H]1OC(C)=O [PRINOIDIN],4
